Results reported in ChEMBL document CHEMBL5257147 (ACS Med Chem Lett, 2023).
Calls of active or inactive are those of the source. The rule behind the calls is not given here.

Key:
A-431 = test: Cytotoxicity against human A-431 cells expressing wild type EGFR assessed as reduction in cell viability incubated for 96 hrs by CellTiter-Glo assay; format: functional, cell-based; conditions: A-431, 96 h
BaF3 [1] = test: Cytotoxicity against mouse BaF3 cells expressing EGFR L858R/C797S mutant assessed as reduction in cell viability incubated for 96 hrs by CellTiter-Glo assay; format: functional, cell-based; conditions: BaF3, 96 h
BaF3 [2] = test: Cytotoxicity against mouse BaF3 cells expressing EGFR L858R mutant assessed as reduction in cell viability incubated for 96 hrs by CellTiter-Glo assay; format: functional, cell-based; conditions: BaF3, 96 h
Summary of the method: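 Cell viability measured by CellTiter-Glo (CTG) luminescence. A431 cells are EGFR wild-type dependent. Ba/F3 cells are made dependent on EGFR-L858R or EGFR-L858R/C797S. Readout is an EC50 for loss of viability.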

[3] = molecular target: Epidermal growth factor receptor (Homo sapiens, UniProt P00533); test: Inhibition of wild type EGFR (unknown origin) using TK-substrate preincubated with enzyme for 30 mins followed by substrate and ATP addition for 25 mins by HTRF assay
Sequence of Epidermal growth factor receptor (Homo sapiens, UniProt P00533) (P00533 whole entry): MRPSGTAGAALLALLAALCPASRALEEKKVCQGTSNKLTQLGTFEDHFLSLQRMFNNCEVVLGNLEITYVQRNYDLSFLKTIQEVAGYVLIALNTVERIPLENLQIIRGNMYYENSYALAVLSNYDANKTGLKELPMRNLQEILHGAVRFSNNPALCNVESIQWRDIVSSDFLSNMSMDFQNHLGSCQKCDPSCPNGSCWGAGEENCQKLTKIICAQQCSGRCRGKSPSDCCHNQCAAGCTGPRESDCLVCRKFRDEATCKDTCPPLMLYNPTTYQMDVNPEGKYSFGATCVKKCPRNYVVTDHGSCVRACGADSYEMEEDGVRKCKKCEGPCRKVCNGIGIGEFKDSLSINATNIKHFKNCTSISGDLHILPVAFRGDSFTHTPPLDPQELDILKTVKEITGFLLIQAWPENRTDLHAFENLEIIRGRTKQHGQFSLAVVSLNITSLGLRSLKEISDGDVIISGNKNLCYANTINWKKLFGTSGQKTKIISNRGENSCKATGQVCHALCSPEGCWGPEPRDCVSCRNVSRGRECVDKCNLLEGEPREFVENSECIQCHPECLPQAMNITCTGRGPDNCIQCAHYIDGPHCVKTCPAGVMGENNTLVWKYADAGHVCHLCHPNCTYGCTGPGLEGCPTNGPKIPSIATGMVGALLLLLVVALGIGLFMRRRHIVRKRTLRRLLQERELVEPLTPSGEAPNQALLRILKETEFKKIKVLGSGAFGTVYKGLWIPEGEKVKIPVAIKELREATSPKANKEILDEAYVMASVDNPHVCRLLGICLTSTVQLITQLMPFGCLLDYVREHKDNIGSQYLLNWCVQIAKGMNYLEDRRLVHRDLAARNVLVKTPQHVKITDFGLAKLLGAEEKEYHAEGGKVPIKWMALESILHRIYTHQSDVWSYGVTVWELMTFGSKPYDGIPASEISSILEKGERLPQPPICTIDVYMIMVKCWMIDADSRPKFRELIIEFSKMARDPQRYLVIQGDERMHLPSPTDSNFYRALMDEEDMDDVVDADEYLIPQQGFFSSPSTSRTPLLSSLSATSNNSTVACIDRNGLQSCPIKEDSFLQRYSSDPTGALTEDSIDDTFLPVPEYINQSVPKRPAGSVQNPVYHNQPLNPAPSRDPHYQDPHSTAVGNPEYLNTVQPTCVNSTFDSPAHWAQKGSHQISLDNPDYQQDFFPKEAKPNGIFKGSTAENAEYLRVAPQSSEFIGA

[4] = molecular target: Epidermal growth factor receptor (Homo sapiens, UniProt P00533, L858R); test: Inhibition of EGFR L858R mutant (unknown origin) using TK-substrate preincubated with enzyme for 30 mins followed by substrate and ATP addition for 15 mins by HTRF assay
Sequence of Epidermal growth factor receptor (Homo sapiens, UniProt P00533, L858R) (P00533 25-1210 L858R limits assumed): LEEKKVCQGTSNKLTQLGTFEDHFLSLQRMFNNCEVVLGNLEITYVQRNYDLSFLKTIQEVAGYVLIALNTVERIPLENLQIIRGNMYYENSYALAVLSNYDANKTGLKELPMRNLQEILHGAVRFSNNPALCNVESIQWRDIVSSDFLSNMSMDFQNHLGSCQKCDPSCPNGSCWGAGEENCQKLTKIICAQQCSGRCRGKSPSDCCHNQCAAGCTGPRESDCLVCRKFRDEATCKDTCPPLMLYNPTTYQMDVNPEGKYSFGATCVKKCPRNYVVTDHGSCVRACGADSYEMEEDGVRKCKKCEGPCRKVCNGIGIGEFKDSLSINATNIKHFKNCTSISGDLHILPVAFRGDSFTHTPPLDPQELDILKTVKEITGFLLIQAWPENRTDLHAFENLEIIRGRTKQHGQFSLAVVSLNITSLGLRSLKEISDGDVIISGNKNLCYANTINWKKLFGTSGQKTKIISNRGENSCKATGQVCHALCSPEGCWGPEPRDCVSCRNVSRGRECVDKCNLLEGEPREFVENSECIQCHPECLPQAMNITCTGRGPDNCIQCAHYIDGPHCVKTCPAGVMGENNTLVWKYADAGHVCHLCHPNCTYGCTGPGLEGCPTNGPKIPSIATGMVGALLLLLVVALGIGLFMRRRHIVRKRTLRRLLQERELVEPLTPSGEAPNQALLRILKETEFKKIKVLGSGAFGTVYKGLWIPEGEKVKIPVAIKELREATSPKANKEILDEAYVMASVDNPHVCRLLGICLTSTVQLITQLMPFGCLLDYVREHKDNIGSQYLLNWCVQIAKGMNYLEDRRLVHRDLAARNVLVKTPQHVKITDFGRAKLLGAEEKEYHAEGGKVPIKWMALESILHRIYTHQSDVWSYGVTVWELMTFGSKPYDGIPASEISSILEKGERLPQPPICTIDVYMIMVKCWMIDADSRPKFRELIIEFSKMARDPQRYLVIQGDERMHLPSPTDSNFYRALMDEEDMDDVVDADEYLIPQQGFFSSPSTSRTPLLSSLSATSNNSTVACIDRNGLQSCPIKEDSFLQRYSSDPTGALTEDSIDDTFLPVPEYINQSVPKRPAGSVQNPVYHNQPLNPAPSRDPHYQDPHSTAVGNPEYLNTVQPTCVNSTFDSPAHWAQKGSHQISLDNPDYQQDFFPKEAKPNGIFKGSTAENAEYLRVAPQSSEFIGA

[5] = molecular target: Epidermal growth factor receptor (Homo sapiens, UniProt P00533, C797S/L858R); test: Inhibition of EGFR L858R/C797S mutant (unknown origin) using TK-substrate preincubated with enzyme for 30 mins followed by substrate and ATP addition for 20 mins by HTRF assay
Sequence of Epidermal growth factor receptor (Homo sapiens, UniProt P00533, C797S/L858R) (P00533 25-1210 C797S/L858R limits assumed): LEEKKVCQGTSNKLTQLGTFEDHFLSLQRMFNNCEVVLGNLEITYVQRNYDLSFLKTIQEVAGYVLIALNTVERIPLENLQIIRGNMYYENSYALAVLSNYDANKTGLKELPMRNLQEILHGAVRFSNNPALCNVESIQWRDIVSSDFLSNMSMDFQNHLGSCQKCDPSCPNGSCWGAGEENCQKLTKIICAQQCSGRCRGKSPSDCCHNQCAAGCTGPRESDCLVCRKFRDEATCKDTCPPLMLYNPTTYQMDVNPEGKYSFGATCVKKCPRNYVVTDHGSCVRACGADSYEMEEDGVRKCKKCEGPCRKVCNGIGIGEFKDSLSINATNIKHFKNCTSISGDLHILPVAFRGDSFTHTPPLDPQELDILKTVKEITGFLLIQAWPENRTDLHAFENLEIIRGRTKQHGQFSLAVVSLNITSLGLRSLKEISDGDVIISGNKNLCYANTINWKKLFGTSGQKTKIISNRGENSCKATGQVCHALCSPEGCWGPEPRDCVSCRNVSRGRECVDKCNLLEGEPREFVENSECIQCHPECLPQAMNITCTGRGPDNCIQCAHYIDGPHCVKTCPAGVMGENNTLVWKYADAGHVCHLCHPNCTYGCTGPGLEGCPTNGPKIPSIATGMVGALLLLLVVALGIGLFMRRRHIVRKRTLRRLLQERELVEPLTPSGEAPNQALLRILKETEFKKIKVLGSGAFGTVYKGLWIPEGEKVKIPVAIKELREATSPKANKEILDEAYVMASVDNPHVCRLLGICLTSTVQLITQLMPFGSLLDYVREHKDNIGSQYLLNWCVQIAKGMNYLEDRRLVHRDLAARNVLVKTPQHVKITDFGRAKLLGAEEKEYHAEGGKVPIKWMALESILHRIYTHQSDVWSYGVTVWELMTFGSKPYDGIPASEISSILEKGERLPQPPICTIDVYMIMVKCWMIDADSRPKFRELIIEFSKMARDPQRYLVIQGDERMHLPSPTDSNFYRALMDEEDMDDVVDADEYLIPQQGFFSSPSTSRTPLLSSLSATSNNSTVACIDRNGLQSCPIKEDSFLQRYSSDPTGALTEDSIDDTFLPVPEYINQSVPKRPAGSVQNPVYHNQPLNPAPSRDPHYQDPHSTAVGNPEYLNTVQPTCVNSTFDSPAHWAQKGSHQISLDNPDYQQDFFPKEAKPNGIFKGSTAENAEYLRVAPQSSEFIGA

[6] = Intrinsic clearance in mouse liver microsomes at 1 uM in presence of NADP measured per mg protein by LC-MS/MS analysis; format: ADME, Microsome; conditions: read-out: CLH
[7] = molecular target: Epidermal growth factor receptor (Homo sapiens, UniProt P00533, C797S/L858R/T790M); test: Inhibition of EGFR L858R/T790M/C797S mutant (unknown origin) using TK-substrate preincubated with enzyme for 30 mins followed by substrate and ATP addition for 10 mins by HTRF assay
Sequence of Epidermal growth factor receptor (Homo sapiens, UniProt P00533, C797S/L858R/T790M) (P00533 25-1210 T790M/C797S/L858R limits assumed): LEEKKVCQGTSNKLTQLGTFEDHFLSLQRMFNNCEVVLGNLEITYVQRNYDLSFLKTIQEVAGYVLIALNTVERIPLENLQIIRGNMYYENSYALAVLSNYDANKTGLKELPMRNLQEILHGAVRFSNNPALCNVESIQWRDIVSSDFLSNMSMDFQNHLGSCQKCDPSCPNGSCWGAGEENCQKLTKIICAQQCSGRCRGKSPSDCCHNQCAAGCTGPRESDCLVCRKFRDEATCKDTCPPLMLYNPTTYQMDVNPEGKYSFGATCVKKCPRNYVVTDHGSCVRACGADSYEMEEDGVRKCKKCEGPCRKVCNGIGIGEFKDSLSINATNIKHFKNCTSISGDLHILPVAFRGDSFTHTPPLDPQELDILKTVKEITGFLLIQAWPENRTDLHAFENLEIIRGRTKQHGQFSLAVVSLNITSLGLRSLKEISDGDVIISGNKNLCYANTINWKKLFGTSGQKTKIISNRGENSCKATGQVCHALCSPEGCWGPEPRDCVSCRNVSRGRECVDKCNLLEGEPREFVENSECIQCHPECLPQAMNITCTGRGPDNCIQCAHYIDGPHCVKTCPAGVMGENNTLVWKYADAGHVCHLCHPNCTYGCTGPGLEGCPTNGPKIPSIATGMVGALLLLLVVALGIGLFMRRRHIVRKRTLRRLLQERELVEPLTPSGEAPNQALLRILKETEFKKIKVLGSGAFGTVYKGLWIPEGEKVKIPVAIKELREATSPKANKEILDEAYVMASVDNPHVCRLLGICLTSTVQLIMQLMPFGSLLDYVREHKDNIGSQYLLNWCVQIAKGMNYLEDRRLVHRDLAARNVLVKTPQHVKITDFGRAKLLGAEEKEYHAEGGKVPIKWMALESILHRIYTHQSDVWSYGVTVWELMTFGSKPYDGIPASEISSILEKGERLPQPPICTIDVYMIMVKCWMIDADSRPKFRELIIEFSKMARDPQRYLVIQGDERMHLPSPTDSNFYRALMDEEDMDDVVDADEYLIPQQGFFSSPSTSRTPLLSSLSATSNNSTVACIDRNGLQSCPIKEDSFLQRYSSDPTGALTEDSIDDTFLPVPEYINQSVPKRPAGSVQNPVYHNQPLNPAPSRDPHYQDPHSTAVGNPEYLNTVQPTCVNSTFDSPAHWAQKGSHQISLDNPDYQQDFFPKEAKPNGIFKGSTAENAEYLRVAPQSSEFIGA

[8] = molecular target: Tyrosine-protein kinase Fyn (Homo sapiens) (UniProt P06241); test: Inhibition of His-tagged human recombinant FYN expressed in insect cells at 200 nM by Z'-lyte assay; conditions: Insect cell
[9] = test system: Epidermal growth factor receptor (Homo sapiens), P00533 [L858R,T790M]; test: Inhibition of EGFR L858R/T790M mutant (unknown origin) using TK-substrate preincubated with enzyme for 30 mins followed by substrate and ATP addition for 20 mins by HTRF assay; conditions: time 50.0 min
[10] = molecular target: Platelet-derived growth factor receptor beta (Homo sapiens) (UniProt P09619); test: Inhibition of His-tagged human recombinant PDGFR-beta (558 to 1106 residues) expressed in baculovirus expression system at 200 nM by Z'-lyte assay
[11] = molecular target: Tyrosine-protein kinase BTK (Homo sapiens) (UniProt Q06187); test: Inhibition of His-tagged human recombinant BTK expressed in insect cells at 200 nM by Z'-lyte assay; conditions: Insect cell
BaF3 [12] = test: Cytotoxicity against mouse BaF3 cells expressing EGFR L858R/T790M/C797S mutant assessed as reduction in cell viability incubated for 96 hrs by CellTiter-Glo assay; format: functional, cell-based; conditions: BaF3, 96 h
[13] = molecular target: Platelet-derived growth factor receptor alpha (Homo sapiens) (UniProt P16234); test: Inhibition of GST-tagged human recombinant PDGFR-alpha (550 to 1089 residues) expressed in baculovirus expression system at 200 nM by Z'-lyte assay
[14] = molecular target: Vascular endothelial growth factor receptor 2 (Homo sapiens) (UniProt P35968); test: Inhibition of His-tagged human recombinant VEGFR2 (789 to 1356 residues) expressed in insect cells at 200 nM by Z'-lyte assay; conditions: Insect cell
[15] = molecular target: Tyrosine-protein kinase TXK (Homo sapiens) (UniProt P42681); test: Inhibition of GST-tagged human recombinant TXK (260 to 527 residues) expressed in baculovirus expression system at 200 nM by Z'-lyte assay
Insect cell = test: Inhibition of GST-tagged human recombinant VEGFR3 (800 to 1297 residues) Q890H/V1128L/H1146R mutant expressed in insect cells at 200 nM by Z'-lyte assay
[16] = molecular target: Fibroblast growth factor receptor 2 (Homo sapiens) (UniProt P21802); test: Inhibition of His-tagged human recombinant FGFR2 (403 to 822 residues) expressed in baculovirus expression system at 200 nM by Z'-lyte assay
[17] = molecular target: Tyrosine-protein kinase Fes/Fps (Homo sapiens) (UniProt P07332); test: Inhibition of His-tagged human recombinant FES expressed in baculovirus expression system at 200 nM by Z'-lyte assay
[18] = molecular target: Tyrosine-protein kinase Lyn (Homo sapiens) (UniProt P07948); test: Inhibition of human LYN at 200 nM by Z'-lyte assay
[19] = molecular target: Tyrosine-protein kinase ABL1 (Homo sapiens) (UniProt P00519); test: Inhibition of His-tagged human recombinant ABL1 expressed in insect cells at 200 nM by Z'-lyte assay; conditions: Insect cell
[20] = molecular target: Tyrosine-protein kinase Blk (Homo sapiens) (UniProt P51451); test: Inhibition of His-tagged human recombinant BLK expressed in insect cells at 200 nM by Z'-lyte assay; conditions: Insect cell
[21] = molecular target: Tyrosine-protein kinase Lck (Homo sapiens) (UniProt P06239); test: Inhibition of human LCK at 200 nM by Z'-lyte assay
[22] = molecular target: ALK tyrosine kinase receptor (Homo sapiens) (UniProt Q9UM73); test: Inhibition of human ALK at 200 nM by Z'-lyte assay
[23] = molecular target: Tyrosine-protein kinase HCK (Homo sapiens) (UniProt P08631); test: Inhibition of GST-tagged human recombinant HCK expressed in insect cells at 200 nM by Z'-lyte assay; conditions: Insect cell
[24] = molecular target: Inactive tyrosine-protein kinase PEAK1 (Homo sapiens) (UniProt Q9H792); test: Inhibition of human PEAK1 at 200 nM by Z'-lyte assay

Row | SMILES | EC50 (A-431) [nM] | EC50 (BaF3 [1]) [nM] | EC50 (BaF3 [2]) [nM] | IC50 [3] [nM] | IC50 [5] [nM] | IC50 [7] [nM] | other results
1 | COc1cc(N2CCN(C)CC2)ccc1Nc1ncc(C(=O)OC(C)C)c(-c2cn(C)c3ccccc23)n1 | 7960 | 615 | 605 | – | – | – | –
2 | COC(=O)c1cnc(Nc2ccc(N3CCN(C)CC3)cc2OC)nc1-c1cn(C)c2ccccc12 | – | 3750 | 3340 | 23 | 73 | – | IC50 [4]: 3.4 nM
3 | C=CC(=O)Nc1cc(Nc2nccc(-c3cn(C)c4ccccc34)n2)c(OC)cc1N(C)CCN(C)C [OSIMERTINIB] | […] | 2960 | 6 | – | – | – | microsomal CLint at 1 µM [6]: 81 µL/min/mg
4 | COc1cc(N2CCN(C)CC2)ccc1Nc1ncc(C(=O)Oc2ccccc2)c(-c2cn(C)c3ccccc23)n1 | 2610 | 94 | – | 0.053 | 0.064 | 8.8 | –
5 | COc1cc(N2CCC(N(C)C)CC2)ccc1Nc1ncc(C(=O)OC(C)C)c(-c2cn(C)c3ccccc23)n1 | 3670 | 202 | – | 0.4 | 0.42 | 19 | –
6 | COc1cc(N2CCC(N(C)C)CC2)ccc1Nc1ncc(C(=O)OC(C)C)c(-c2cn(C(C)=O)c3ccccc23)n1 | 3920 | 220 | – | 0.86 | 3 | 78 | –
7 | COc1cc(N2CCC(N3CCN(C)CC3)CC2)ccc1Nc1ncc(Cl)c(Nc2ccccc2P(C)(C)=O)n1 [BRIGATINIB] | 936 | 295 | – | – | – | – | –
8 | COc1cc(N2CCN(C)CC2)ccc1Nc1nccc(-c2cn(C)c3ccccc23)n1 | – | 2060 | 3630 | 34 | 125 | – | IC50 [4]: 5.4 nM
9 | COc1cc(N2CCC(N(C)C)CC2)ccc1Nc1ncc(C(=O)Oc2ccccc2)c(-c2c[nH]c3ccccc23)n1 | 1840 | 7.1 | – | 0.008 | 0.02 | 0.64 | inhibition [8]: > 40%; inhibition [9]: Active; inhibition [10]: > 40%; inhibition [11]: Active; EC50 (BaF3 [12]): 470 nM; inhibition [13]: > 40%; inhibition [14]: > 40%; inhibition [15]: > 40%; inhibition (Insect cell): > 40%; inhibition [16]: > 40%; inhibition [17]: > 40%; microsomal CLint at 1 µM [6]: 55 µL/min/mg
10 | CCOC(=O)c1cnc(Nc2ccc(N3CCN(C)CC3)cc2OC)nc1-c1cn(C)c2ccccc12 | – | 1880 | 1900 | 5.2 | 17 | – | IC50 [4]: 0.68 nM
11 | COc1cc(N2CCC(N)CC2)ccc1Nc1ncc(C(=O)OC(C)C)c(-c2cn(C)c3ccccc23)n1 | 4020 | 354 | – | 0.35 | 0.56 | 12 | –
12 | COc1cc(N2CCN(C)CC2)ccc1Nc1ncc(C(=O)Oc2ccc(F)cc2)c(-c2cn(C)c3ccccc23)n1 | 1410 | 227 | – | – | – | – | –
13 | COc1cc(N2CCC(N(C)C)CC2)ccc1Nc1ncc(C(=O)OC(C)C)c(-c2c[nH]c3ccccc23)n1 | 3890 | 111 | – | 0.16 | 0.32 | 15 | inhibition [18]: > 40%; inhibition [19]: > 40%; inhibition [20]: > 40%; inhibition [21]: > 40%; microsomal CLint at 1 µM [6]: 49 µL/min/mg; inhibition [22]: > 40%; inhibition [23]: > 40%; inhibition [24]: > 40%
14 | C=CC(=O)Nc1cc(Nc2ncc(C(=O)OC(C)C)c(-c3cn(C)c4ccccc34)n2)c(OC)cc1N(C)CCN(C)C [MOBOCERTINIB] | 1680 | 2710 | 1.1 | 0.025 | 25 | 364 | IC50 [4]: 0.01 nM; microsomal CLint at 1 µM [6]: 149 µL/min/mg
